Data set [1] is described as follows: Inhibition of NF-kappaB (unknown origin) assessed as decrease in NF-kappaB/DNA interaction using 32P-labeled target NF-kappaB double-stranded oligonucleotide after 30 mins by EMSA. More on the design: species or system Homo sapiens. In a few lines:
(§1)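 Purified NF-κB p50 (0.1 µl/20 µl, 50 gsu) was combined with 0.25 ng of ³²P-labeled double-stranded NF-κB consensus oligonucleotide. Bound 30 min at room temperature, then run on 6% polyacrylamide in 0.25× TBE at 200 V. IC₅₀ is 50% inhibition of the complex.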

In another data set the test system is IB3-1. Kind of data set: Antiproliferative activity against human IB3-1 cells after 2 days by cell counting analysis. It is filed as cell-based. The settings on record: IB3-1, 48 h. The method, boiled down:
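IB3-1 cells from a CF patient (ΔF508/W1282X), immortalized with adeno12/SV40, grown in LHC-8 with 5% FBS and no gentamycin at 37°C/5% CO₂. Treated at 12.5, 25, 50, 100, 200 and 800 µM. Cells counted by Coulter counter after 2 days, with untreated cells in log phase. IC₅₀ is the concentration giving 50% inhibition of cell growth.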

The species named for data set [2] is Homo sapiens. Kind of data set: Inhibition of NF-kappaB (unknown origin) assessed as decrease in NF-kappaB/DNA interaction at 12.5 to 100 uM using 32P-labeled target NF-kappaB double-stranded oligonucleotide after 30 mins by EMSA. In a few lines: as §1
The species entered for data set [3] is Homo sapiens. Kind of data set: Inhibition of NF-kappaB (unknown origin) assessed as decrease in NF-kappaB/DNA interaction at 12.5 uM using 32P-labeled target NF-kappaB double-stranded oligonucleotide after 30 mins by EMSA.
For data set [4], the system named is Salmonella typhimurium. As to the kind of experiment: Genotoxicity in Salmonella typhimurium TA98 assessed as revertant colonies at 100 uL/plate in absence of Sprague-Dawley rat S9 metabolic activation after 72 hrs by Ames test (reference value: 1). It is filed as toxicity, organism-based. To be noted: salmonella enterica subsp. enterica serovar typhimurium.

The subject of data set [5] is Salmonella typhimurium. Kind of data set: Genotoxicity in Salmonella typhimurium TA98 assessed as revertant colonies at 1 uL/plate in absence of Sprague-Dawley rat S9 metabolic activation after 72 hrs by Ames test (reference value: 1). It is filed as toxicity, organism-based. The settings on record: salmonella enterica subsp. enterica serovar typhimurium.
For data set [6], the system named is Salmonella typhimurium. As to the kind of experiment: Genotoxicity in Salmonella typhimurium TA100 assessed as revertant colonies at 50 uL/plate in presence of Sprague-Dawley rat S9 metabolic activation after 72 hrs by Ames test (reference value: 1). It is filed as toxicity, organism-based. To be noted: salmonella enterica subsp. enterica serovar typhimurium.

The subject of data set [7] is Salmonella typhimurium. Kind of data set: Genotoxicity in Salmonella typhimurium TA98 assessed as revertant colonies at 50 uL/plate in presence of Sprague-Dawley rat S9 metabolic activation after 72 hrs by Ames test (reference value: 1). It is filed as toxicity, organism-based. The settings on record: salmonella enterica subsp. enterica serovar typhimurium.
For data set [8], the system named is Salmonella typhimurium. As to the kind of experiment: Genotoxicity in Salmonella typhimurium TA100 assessed as revertant colonies at 1 uL/plate in presence of Sprague-Dawley rat S9 metabolic activation after 72 hrs by Ames test (reference value: 1). The settings on record: salmonella enterica subsp. enterica serovar typhimurium. It is filed as toxicity, organism-based.

The test system of data set [9] is Salmon testes DNA. As to the kind of experiment: Induction of damage in salmon testes DNA at 100 uM in absence of 2.5 to 7.5 J/cm2 UVA irradiation by ethidium bromide dye-based agarose gel electrophoresis analysis. It is filed as nucleic-acid assay. The settings on record: salmonidae.
Data set [10] deals with Salmonella typhimurium. Kind of data set: Genotoxicity in Salmonella typhimurium TA98 assessed as revertant colonies at 5 uL/plate in presence of Sprague-Dawley rat S9 metabolic activation after 72 hrs by Ames test (reference value: 1). It is filed as toxicity, organism-based. The settings on record: salmonella enterica subsp. enterica serovar typhimurium.
Data set [11] concerns Salmonella typhimurium. Kind of data set: Genotoxicity in Salmonella typhimurium TA98 assessed as revertant colonies at 50 uL/plate in absence of Sprague-Dawley rat S9 metabolic activation after 72 hrs by Ames test (reference value: 1). The settings on record: salmonella enterica subsp. enterica serovar typhimurium. It is filed as toxicity, organism-based.
In data set [12] the test system is Salmonella typhimurium. Kind of data set: Genotoxicity in Salmonella typhimurium TA100 assessed as revertant colonies at 5 uL/plate in absence of Sprague-Dawley rat S9 metabolic activation after 72 hrs by Ames test (reference value: 1). It is filed as toxicity, organism-based. The settings on record: salmonella enterica subsp. enterica serovar typhimurium.
Data set [13] has as its system Salmonella typhimurium. Kind of data set: Genotoxicity in Salmonella typhimurium TA100 assessed as revertant colonies at 100 uL/plate in presence of Sprague-Dawley rat S9 metabolic activation after 72 hrs by Ames test (reference value: 1). It is filed as toxicity, organism-based. To be noted: salmonella enterica subsp. enterica serovar typhimurium.
Data set [14] has as its system Salmonella typhimurium. As to the kind of experiment: Genotoxicity in Salmonella typhimurium TA98 assessed as revertant colonies at 10 uL/plate in presence of Sprague-Dawley rat S9 metabolic activation after 72 hrs by Ames test (reference value: 1). It is filed as toxicity, organism-based. To be noted: salmonella enterica subsp. enterica serovar typhimurium.
Data set [15] relates to Salmonella typhimurium. As to the kind of experiment: Genotoxicity in Salmonella typhimurium TA100 assessed as revertant colonies at 10 uL/plate in presence of Sprague-Dawley rat S9 metabolic activation after 72 hrs by Ames test (reference value: 1). It is filed as toxicity, organism-based. The settings on record: salmonella enterica subsp. enterica serovar typhimurium.

For data set [16], the system named is Salmonella typhimurium. Kind of data set: Genotoxicity in Salmonella typhimurium TA100 assessed as revertant colonies at 10 uL/plate in absence of Sprague-Dawley rat S9 metabolic activation after 72 hrs by Ames test (reference value: 1). It is filed as toxicity, organism-based. The settings on record: salmonella enterica subsp. enterica serovar typhimurium.

In data set [17] the test system is Salmonella typhimurium. Kind of data set: Genotoxicity in Salmonella typhimurium TA98 assessed as revertant colonies at 1 uL/plate in presence of Sprague-Dawley rat S9 metabolic activation after 72 hrs by Ames test (reference value: 1). It is filed as toxicity, organism-based. The settings on record: salmonella enterica subsp. enterica serovar typhimurium.
For data set [18], the system named is Salmonella typhimurium. As to the kind of experiment: Genotoxicity in Salmonella typhimurium TA98 assessed as revertant colonies at 5 uL/plate in absence of Sprague-Dawley rat S9 metabolic activation after 72 hrs by Ames test (reference value: 1). To be noted: salmonella enterica subsp. enterica serovar typhimurium. It is filed as toxicity, organism-based.

Data set [19] concerns Salmonella typhimurium. Kind of data set: Genotoxicity in Salmonella typhimurium TA98 assessed as revertant colonies at 10 uL/plate in absence of Sprague-Dawley rat S9 metabolic activation after 72 hrs by Ames test (reference value: 1). It is filed as toxicity, organism-based. The settings on record: salmonella enterica subsp. enterica serovar typhimurium.
For data set [20], the system named is Salmonella typhimurium. Kind of data set: Genotoxicity in Salmonella typhimurium TA98 assessed as revertant colonies at 100 uL/plate in presence of Sprague-Dawley rat S9 metabolic activation after 72 hrs by Ames test (reference value: 1). To be noted: salmonella enterica subsp. enterica serovar typhimurium. It is filed as toxicity, organism-based.
Data set [21] concerns Salmon testes DNA. As to the kind of experiment: Induction of damage in salmon testes DNA at 100 uM in presence of 2.5 to 7.5 J/cm2 UVA irradiation by ethidium bromide dye-based agarose gel electrophoresis analysis. It is filed as nucleic-acid assay. The settings on record: salmonidae.
Data set [22] relates to Salmonella typhimurium. Kind of data set: Genotoxicity in Salmonella typhimurium TA100 assessed as revertant colonies at 50 uL/plate in absence of Sprague-Dawley rat S9 metabolic activation after 72 hrs by Ames test (reference value: 1). It is filed as toxicity, organism-based. The settings on record: salmonella enterica subsp. enterica serovar typhimurium.
Data set [23] deals with Salmonella typhimurium. As to the kind of experiment: Genotoxicity in Salmonella typhimurium TA100 assessed as revertant colonies at 1 uL/plate in absence of Sprague-Dawley rat S9 metabolic activation after 72 hrs by Ames test (reference value: 1). To be noted: salmonella enterica subsp. enterica serovar typhimurium. It is filed as toxicity, organism-based.
The subject of data set [24] is Salmonella typhimurium. As to the kind of experiment: Genotoxicity in Salmonella typhimurium TA100 assessed as revertant colonies at 5 uL/plate in presence of Sprague-Dawley rat S9 metabolic activation after 72 hrs by Ames test (reference value: 1). It is filed as toxicity, organism-based. The settings on record: salmonella enterica subsp. enterica serovar typhimurium.

The test system of data set [25] is Salmonella typhimurium. As to the kind of experiment: Genotoxicity in Salmonella typhimurium TA100 assessed as revertant colonies at 100 uL/plate in absence of Sprague-Dawley rat S9 metabolic activation after 72 hrs by Ames test (reference value: 1). It is filed as toxicity, organism-based. To be noted: salmonella enterica subsp. enterica serovar typhimurium.

The source made the active and inactive calls. The calls are words filed in the database; no cut-off is given here.

As to `Cc1cc2c(C(C)C)cc(=O)oc2c2c(C)coc12`, the IC50 is 18.9 µM in [1] and greater than 200 µM in the data set on IB3-1. Besides, the inhibition entry in the data set filed under Homo sapiens [2] was “Active”.
`CCCc1cc(=O)oc2c1cc(CC)c1occ(C)c12`: the IC50 in data set [1] is 19.8 µM; with IB3-1, 162 µM. Further, the inhibition entry in the data set listed under Homo sapiens [2] was “Active”.
In the case of `CCCc1cc(=O)oc2c1cc(C)c1occ(C)c12`, the IC50 in data set [1] was 21.9 µM; in the data set with IB3-1, 200 µM. Also, the inhibition entry in the data set listed under Homo sapiens [2] is “Active”.
For `CCc1cc2c(C)cc(=O)oc2c2c(C)coc12` the same measures were 24 µM, greater than 200 µM and “Active”.
Regarding `CCc1cc(=O)oc2c1cc(C)c1occ(C)c12`, the IC50 was determined as 8 µM in [1] and 50 µM in the data set with IB3-1. Further, the inhibition result in the data set filed under Homo sapiens [2] and in the data set listed under Homo sapiens [3] was “Active” each time.
Take `CCc1cc(=O)oc2c1cc(CC)c1occ(C)c12`: the half-inhibitory concentration (IC50) in [1] is 17.8 µM; in the data set on IB3-1, greater than 200 µM. For the same compound, the inhibition entry in the data set listed under Homo sapiens [2] was “Active”.
Take `Cc1cc(=O)oc2c1cc(C)c1occ(C)c12`: the T/C in the data set with Salmonella typhimurium [4] is given as 1.22; in the data set on Salmonella typhimurium [5], 1.03; in the data set on Salmonella typhimurium [6] it was 1.16; in the data set with Salmonella typhimurium [7] it was 8.25; in the data set on Salmonella typhimurium [8], 1.1; in the data set with Salmonella typhimurium [10] it was 1.9. Also, the T/C in the data set on Salmonella typhimurium [11] was determined as 0.97; in the data set on Salmonella typhimurium [12] it was 1.03; in the data set on Salmonella typhimurium [13], 2.52; in the data set with Salmonella typhimurium [14], 4.5; in the data set with Salmonella typhimurium [15] it was 1.04; in the data set on Salmonella typhimurium [16], 1.06. The T/C was 0.75 in the data set on Salmonella typhimurium [17]; 0.63 in the data set with Salmonella typhimurium [18]; 1.16 with Salmonella typhimurium [19]; 6.86 with Salmonella typhimurium [20]; 1.09 in the data set on Salmonella typhimurium [22]; 0.99 in the data set with Salmonella typhimurium [23]. The T/C in the data set on Salmonella typhimurium [24] is 1; with Salmonella typhimurium [25], 1.03. The outcome in the data set on Salmon testes DNA [9] and in the data set with Salmon testes DNA [21] was Active. For the same compound, the inhibition entry in the data set listed under Homo sapiens [2] was “Active”.
